# Tests used:
# [1] = target: T1, Glycylpeptide N-tetradecanoyltransferase 1 (Homo sapiens, UniProt P30419); experiment: Inhibition of human NMT1 using [3H]-myristoyl-coA/biotinylated CAP5.5 as substrate after 15 mins by scintillation proximity assay
# T1 sequence (P30419 whole entry): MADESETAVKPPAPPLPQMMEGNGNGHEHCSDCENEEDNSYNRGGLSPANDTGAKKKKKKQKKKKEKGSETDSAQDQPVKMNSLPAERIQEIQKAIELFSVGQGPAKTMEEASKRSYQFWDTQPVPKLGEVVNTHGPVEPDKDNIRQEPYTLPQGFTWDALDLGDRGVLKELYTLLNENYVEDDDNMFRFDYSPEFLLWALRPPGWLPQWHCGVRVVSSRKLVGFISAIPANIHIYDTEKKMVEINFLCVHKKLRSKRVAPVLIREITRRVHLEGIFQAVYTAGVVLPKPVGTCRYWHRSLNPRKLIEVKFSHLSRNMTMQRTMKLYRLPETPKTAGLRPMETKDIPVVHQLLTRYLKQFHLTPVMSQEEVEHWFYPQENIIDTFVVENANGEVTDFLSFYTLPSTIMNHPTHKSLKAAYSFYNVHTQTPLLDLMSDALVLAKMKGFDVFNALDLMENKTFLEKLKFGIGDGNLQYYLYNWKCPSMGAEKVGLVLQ
# [2] = Inhibition of Trypanosoma brucei NMT using [3H]-myristoyl-coA/biotinylated CAP5.5 as substrate after 50 mins by scintillation proximity assay
# In short: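 TbNMT scintillation proximity assay at 22–23 °C, with test compound dilutions added in DMSO. Reaction: 30 mM Tris pH 7.4, 0.5 mM EDTA, 0.5 mM EGTA, 1.25 mM DTT, 0.1% Triton X-100, 0.125 μM [3H]myristoyl-coA, 0.5 μM biotinylated CAP5.5 peptide, 5 nM enzyme. Enzyme added first, then substrate mix to start; stopped after 50 min with phosphoric acid pH 4.0/MgCl2/SPA beads; scintillation counting.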
# [3] = tested on: Trypanosoma brucei brucei; experiment: Antitrypanosomal activity against bloodstream form of Trypanosoma brucei brucei s427 after 69 hrs by resazurin-based […] analysis; type: functional, organism-based; settings: s427, 69 h
# In short: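 Bloodstream T. b. brucei s427 was grown in modified HMI9 (56 μM 1-thioglycerol in place of 2-mercaptoethanol) and counted by hemocytometer. Cells (10^4/ml) were added to compound in DMSO and incubated 69 h at 37 °C, 5% CO2. Resazurin (50 μM final) was then added for 4 h more. Fluorescence read at ex 528/em 590 nm.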
# [4] = Intrinsic clearance in CD1 mouse liver microsomes at 1 uM measured up to 30 mins by UPLC-MS/MS method; type: ADME, microsome; settings: 0.5 h
# [5] = tested on: human NMT1 versus Trypanosoma brucei NMT; experiment: Selectivity ratio of IC50 for human NMT1 to IC50 for Trypanosoma brucei NMT; type: toxicity; settings: read-out: Ratio IC50
# In short: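 Both enzymes assayed by SPA in the same buffer: 0.125 μM [3H]myristoyl-coA, 0.5 μM biotinylated CAP5.5 peptide, 5 nM NMT, 22–23 °C. Reactions stopped at 15 min for HsNMT1 and 50 min for TbNMT. The ratio is HsNMT IC50 divided by TbNMT IC50.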
# human NMT = experiment: Therapeutic index, ratio of IC50 for human NMT to EC50 for bloodstream form of Trypanosoma brucei brucei s427; type: toxicity; settings: read-out: Ratio IC50/EC50
# [6] = target: Voltage-gated inwardly rectifying potassium channel KCNH2 (Homo sapiens, UniProt Q12809); experiment: Inhibition of human ERG by patch clamp assay
# Sequence of Voltage-gated inwardly rectifying potassium channel KCNH2 (Q12809 whole entry): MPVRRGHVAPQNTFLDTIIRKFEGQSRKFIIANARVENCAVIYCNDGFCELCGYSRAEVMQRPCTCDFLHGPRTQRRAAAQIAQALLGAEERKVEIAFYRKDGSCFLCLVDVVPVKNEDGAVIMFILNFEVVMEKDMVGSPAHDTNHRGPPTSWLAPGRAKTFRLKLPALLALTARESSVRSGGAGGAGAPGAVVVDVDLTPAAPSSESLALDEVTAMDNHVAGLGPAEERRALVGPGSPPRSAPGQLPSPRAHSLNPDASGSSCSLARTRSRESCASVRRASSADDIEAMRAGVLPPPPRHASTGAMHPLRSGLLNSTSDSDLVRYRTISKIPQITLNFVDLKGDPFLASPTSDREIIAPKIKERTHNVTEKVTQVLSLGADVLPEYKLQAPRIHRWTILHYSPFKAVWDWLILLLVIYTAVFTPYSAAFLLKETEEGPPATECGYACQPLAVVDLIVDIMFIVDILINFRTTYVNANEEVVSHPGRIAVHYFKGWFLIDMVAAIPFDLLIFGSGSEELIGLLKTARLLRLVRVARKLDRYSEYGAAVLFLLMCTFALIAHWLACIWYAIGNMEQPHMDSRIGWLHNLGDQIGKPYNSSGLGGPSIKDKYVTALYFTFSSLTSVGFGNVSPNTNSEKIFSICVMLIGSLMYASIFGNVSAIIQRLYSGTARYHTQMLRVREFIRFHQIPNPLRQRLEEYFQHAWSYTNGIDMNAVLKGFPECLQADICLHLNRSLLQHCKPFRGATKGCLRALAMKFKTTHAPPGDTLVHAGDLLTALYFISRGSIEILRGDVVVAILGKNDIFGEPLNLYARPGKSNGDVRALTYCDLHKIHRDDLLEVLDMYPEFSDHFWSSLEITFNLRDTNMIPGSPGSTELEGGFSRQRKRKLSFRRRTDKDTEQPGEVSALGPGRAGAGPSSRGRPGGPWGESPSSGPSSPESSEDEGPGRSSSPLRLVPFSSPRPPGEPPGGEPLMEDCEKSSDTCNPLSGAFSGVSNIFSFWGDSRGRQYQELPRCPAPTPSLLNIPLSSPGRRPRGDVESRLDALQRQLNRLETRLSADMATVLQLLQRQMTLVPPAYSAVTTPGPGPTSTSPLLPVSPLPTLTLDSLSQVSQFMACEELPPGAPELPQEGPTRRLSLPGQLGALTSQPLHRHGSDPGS
IC50 [1] [nM],EC50 [3] [nM],CLH [4] [mL/min/g],SMILES,IC50 [2] [nM],selectivity ratio [5],selectivity ratio (human NMT),IC50 [6] [nM]
> 100000,50000,,O=S(=O)(Nc1c(-c2ccccc2)ccc2ncccc12)c1ccc(Br)cc1,> 100000,,,
,,,O=S(=O)(Nc1ccc2scnc2c1)c1ccc(Br)cc1,24000,,,
> 100000,> 50000,> 50,CC(C)Cc1ccc2ncccc2c1NS(=O)(=O)c1ccc(Br)cc1,1700,> 59,,
,39,,CC(C)Cc1ccc2ncccc2c1NS(=O)(=O)c1ccc(CCCO[C@@H]2CCCN(C)C2)cc1,< 5,,,
> 100000,12000,,COC(=O)c1ccc(N2CCCCCC2)c(NS(=O)(=O)c2ccc(OC)cc2)c1,1000,> 100,8.3,
,140,3.7,CC(C)Cc1ccc2nn(C)cc2c1NS(=O)(=O)c1ccc(CCCCN2CCN3CCC[C@@H]3C2)cc1,14,,,
,35,4,CC(C)Cc1ccc2nn(C)cc2c1NS(=O)(=O)c1ccc(CCCCN2CCCN(C)CC2)cc1,< 5,,,
,31,3.7,CC(C)Cc1ccc2nn(C)cc2c1NS(=O)(=O)c1ccc(CCCOC[C@@H]2CCCN2C)cc1,< 5,,,3000
,84,2.3,CC(C)Cc1ccc2ncccc2c1NS(=O)(=O)c1ccc(CCCN2CCN(C)CC2)cc1,7,,,
,> 50000,> 50,O=S(=O)(Nc1c(C2CCCC2)ccc2ncccc12)c1ccc(Br)cc1,3200,,,
,9,22,CC(C)Cc1ccc2nn(C)cc2c1NS(=O)(=O)c1ccc(CCCOC[C@H]2CN(C)CCO2)cc1,< 5,,,
,9,2.3,CC(C)Cc1ccc2ncccc2c1NS(=O)(=O)c1ccc(CCCO[C@H]2C[C@H]3CC[C@@H](C2)N3C)cc1,< 5,,,
> 100000,> 50000,23,O=S(=O)(Nc1c(Cc2ccccc2)ccc2ncccc12)c1ccc(Br)cc1,6200,> 16,,
,39,,CC(C)Cc1ccc2ncccc2c1NS(=O)(=O)c1ccc(CCCOC[C@@H]2CNCCO2)cc1,< 5,,,
41000,11000,27,O=S(=O)(Nc1c(N2CCCC2)ccc2ncccc12)c1ccc(Br)cc1,7500,5.5,3.7,
> 100000,> 50000,,CC(C)Cc1ccc2nn(C)cc2c1NS(=O)(=O)c1ccc(Br)cc1,1100,> 91,,
,18000,> 50,O=S(=O)(Nc1c(N2CCCCCC2)ccc2ncccc12)c1ccc(Br)cc1,690,,,
> 100000,> 50000,,CCC(CC)c1ccc2ncccc2c1NS(=O)(=O)c1ccc(Br)cc1,5700,> 17,,
,16,,CC(C)Cc1ccc2nn(C)cc2c1NS(=O)(=O)c1ccc(CCCN2CCCN(C)CC2)cc1,5,,,
,5,1.2,CC(C)Cc1ccc2nn(C)cc2c1NS(=O)(=O)c1ccc(CCCC2CCN(C)CC2)cc1,< 5,,,
,18,3.7,CC(C)Cc1ccc2ncccc2c1NS(=O)(=O)c1ccc(CCCN2CCCN(C)CC2)cc1,< 5,,,
,76,,CC(C)Cc1ccc2nn(C)cc2c1NS(=O)(=O)c1ccc(CCCOC[C@@H]2COCCN2C)cc1,9,,,
> 100000,> 50000,,Cn1cc2c(NS(=O)(=O)c3ccc(Br)cc3)c(CC3CCCCC3)ccc2n1,1700,> 59,,
,20,,CC(C)Cc1ccc2nn(C)cc2c1NS(=O)(=O)c1ccc(CCCOC[C@H]2CCCN2C)cc1,< 5,,,

IC50 [1] [nM],EC50 [3] [nM],CLH [4] [mL/min/g],SMILES,IC50 [2] [nM],selectivity ratio [5],selectivity ratio (human NMT),IC50 [6] [nM]
1200,76,,CN1CCC(CCCCc2ccc(S(=O)(=O)Nc3c(N4CCCC4)ccc4ncccc34)cc2)CC1,11,110,16,
> 100000,24000,33,Cn1cc2c(NS(=O)(=O)c3ccc(Br)cc3)c(N3CCCC3)ccc2n1,27000,> 3.7,> 4.1,
> 100000,39000,38,O=S(=O)(Nc1c(C2CCCCC2)ccc2ncccc12)c1ccc(Br)cc1,63000,> 1.6,> 2.6,
,9,2.6,CC(C)Cc1ccc2ncccc2c1NS(=O)(=O)c1ccc(CCCC2CCN(C)CC2)cc1,< 5,,,
,,,COC(=O)c1cccc(NS(=O)(=O)c2ccc(Br)cc2)c1,> 100000,,,
,,,O=S(=O)(Nc1cc(-c2cccnc2)ccc1N1CCCC1)c1ccc(Br)cc1,39000,,,
,26,24,CC(C)Cc1ccc2nn(C)cc2c1NS(=O)(=O)c1ccc(CCCOC[C@@H]2CN(C)CCO2)cc1,< 5,,,
> 100000,> 50000,6.3,Cn1cc2c(NS(=O)(=O)c3ccc(Br)cc3)cccc2n1,27000,> 3.7,,
,250,8.9,CC(C)Cc1ccc2ncccc2c1NS(=O)(=O)c1ccc(CCCCN2CCN3CCC[C@@H]3C2)cc1,12,,,
,21,1.5,CC(C)Cc1ccc2ncccc2c1NS(=O)(=O)c1ccc(CCCCC2CCNCC2)cc1,< 5,,,
,33,,CC(C)Cc1ccc2ncccc2c1NS(=O)(=O)c1ccc(CCCOC[C@@H]2CN(C)CCO2)cc1,< 5,,,
> 100000,23000,33,O=S(=O)(Nc1c(CC2CCCCC2)ccc2ncccc12)c1ccc(Br)cc1,1400,> 71,> 4.3,
> 100000,> 50000,,Cn1cc2c(NS(=O)(=O)c3ccc(Br)cc3)c(C3CCCC3)ccc2n1,26000,> 3.8,,
,180,1.3,CC(C)Cc1ccc2ncccc2c1NS(=O)(=O)c1ccc(CCCCN2CCNCC2)cc1,10,,,
,,,COc1ccc(S(=O)(=O)Nc2cc(C(=O)O)ccc2N2CCCCCC2)cc1,> 100000,,,
> 100000,32000,,Cn1cc2c(NS(=O)(=O)c3ccc(Br)cc3)c(C3CCCCC3)ccc2n1,17000,> 5.9,> 3.1,
> 100000,21000,,COC(=O)c1ccc(N2CCCC2)c(NS(=O)(=O)c2ccc(Br)cc2)c1,800,> 100,> 4.8,
> 100000,,3.6,Cc1ccc2ncccc2c1NS(=O)(=O)c1ccc(Br)cc1,33000,> 3,,
,350,,CC(C)Cc1ccc2ncccc2c1NS(=O)(=O)c1ccc(CCCCN2C[C@@H](C)N[C@@H](C)C2)cc1,16,,,
> 100000,> 50000,,O=S(=O)(Nc1cccc2ncccc12)c1ccc(Br)cc1,87000 to 90000,> 1.1,,
,,,O=C1OCc2c1ccc(N1CCCC1)c2NS(=O)(=O)c1ccc(Br)cc1,> 100000,,,
,19,6.2,CC(C)Cc1ccc2ncccc2c1NS(=O)(=O)c1ccc(CCCCC2CCN(C)CC2)cc1,< 5,,,
> 100000,15000,,COC(=O)c1ccc(N2CCCC2)c(NS(=O)(=O)c2ccc(OC)cc2)c1,700,> 100,> 6.7,
,,,COC(=O)c1ccc(N2CCCCC2)c(NS(=O)(=O)c2ccc(Br)cc2)c1,> 100000,,,
